Measurements from ChEMBL document CHEMBL4257493, “Discovery of 7-hydroxyaporphines as conformationally restricted ligands for beta-1 and beta-2 adrenergic receptors” (Medchemcomm, 2018).
The source made the active and inactive calls. The calls are words filed in the database; no cut-off is given here.

Assays:
[1] = target: T1, Beta-2 adrenergic receptor (Homo sapiens, UniProt P07550); test: Displacement of [3H]-CGP-12177 from human beta2-adrenergic receptor
[2] = target: Beta-3 adrenergic receptor (Homo sapiens, UniProt P13945); test: Binding affinity to andrenergic beta3 receptor (unknown origin) assessed as inhibition of radioligand binding at 10 uM by radioligand competition binding assay
[3] = target: Delta-type opioid receptor (Homo sapiens) (UniProt P41143); test: Binding affinity to DOR (unknown origin) assessed as inhibition of radioligand binding by radioligand competition binding assay; settings: concentration not given here
[4] = target: 5-hydroxytryptamine receptor 7 (Homo sapiens, UniProt P34969); test: Binding affinity to 5-HT7 receptor (unknown origin) assessed as inhibition of radioligand binding at 10 uM by radioligand competition binding assay
[5] = species on record: Homo sapiens; test: Binding affinity to sigma2 receptor (unknown origin) assessed as inhibition of radioligand binding by radioligand competition binding assay; settings: concentration not given here
[6] = target: 5-hydroxytryptamine receptor 1B (Homo sapiens, UniProt P28222); test: Binding affinity to 5-HT1B receptor (unknown origin) assessed as inhibition of radioligand binding by radioligand competition binding assay
[7] = target: 5-hydroxytryptamine receptor 3A (Homo sapiens) (UniProt P46098); test: Binding affinity to 5-HT3 receptor (unknown origin) assessed as inhibition of radioligand binding by radioligand competition binding assay; settings: concentration not given here
[8] = target: Muscarinic acetylcholine receptor M3 (Homo sapiens) (UniProt P20309); test: Binding affinity to muscarinic M3 receptor (unknown origin) assessed as inhibition of radioligand binding by radioligand competition binding assay; settings: concentration not given here
[9] = target: 5-hydroxytryptamine receptor 1D (Homo sapiens, UniProt P28221); test: Binding affinity to 5-HT1D receptor (unknown origin) assessed as inhibition of radioligand binding at 10 uM by radioligand competition binding assay
[10] = target: 5-hydroxytryptamine receptor 2B (Homo sapiens, UniProt P41595); test: Binding affinity to 5-HT2B receptor (unknown origin) assessed as inhibition of radioligand binding at 10 uM by radioligand competition binding assay
[11] = target: Sigma non-opioid intracellular receptor 1 (Homo sapiens) (UniProt Q99720); test: Binding affinity to sigma1 receptor (unknown origin) assessed as inhibition of radioligand binding by radioligand competition binding assay; settings: concentration not given here
[12] = target: Sodium-dependent serotonin transporter (Homo sapiens) (UniProt P31645); test: Binding affinity to SERT (unknown origin) assessed as inhibition of radioligand binding by radioligand competition binding assay; settings: concentration not given here
[13] = target: T1, Beta-2 adrenergic receptor; test: Agonist activity at human beta2-adrenergic receptor expressed in CHO-K1 cells assessed as increase in cAMP accumulation after 20 mins by HTRF assay; type: functional, cell-based
In short: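 Human β2 receptor expressed in CHO cells; cAMP accumulation read out by HTRF. Vehicle 0.40% DMSO. Incubated 20 minutes at 37°C in HBSS, 5 mM HEPES, 0.1% BSA, 100 μM IBMX, pH 7.4. Performed by a contract screening service.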
Target sequence in this assay (P07550 whole entry, looked up): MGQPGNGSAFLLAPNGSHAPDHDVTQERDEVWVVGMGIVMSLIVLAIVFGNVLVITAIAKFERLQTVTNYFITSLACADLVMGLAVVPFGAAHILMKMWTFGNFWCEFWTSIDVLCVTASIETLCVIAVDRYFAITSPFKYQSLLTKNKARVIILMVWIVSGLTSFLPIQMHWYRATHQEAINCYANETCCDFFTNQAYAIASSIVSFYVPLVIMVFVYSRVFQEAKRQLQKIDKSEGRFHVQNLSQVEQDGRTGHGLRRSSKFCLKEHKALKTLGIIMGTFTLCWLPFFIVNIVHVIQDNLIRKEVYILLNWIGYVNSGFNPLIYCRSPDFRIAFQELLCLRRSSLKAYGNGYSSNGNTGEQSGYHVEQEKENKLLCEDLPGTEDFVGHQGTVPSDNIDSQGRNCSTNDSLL

[14] = target: Alpha-2A adrenergic receptor (Homo sapiens, UniProt P08913); test: Binding affinity to andrenergic alpha2A receptor (unknown origin) assessed as inhibition of radioligand binding by radioligand competition binding assay
[15] = target: 5-hydroxytryptamine receptor 1A (Homo sapiens, UniProt P08908); test: Binding affinity to 5-HT1A receptor (unknown origin) assessed as inhibition of radioligand binding by radioligand competition binding assay
[16] = target: Muscarinic acetylcholine receptor M1 (Homo sapiens) (UniProt P11229); test: Binding affinity to muscarinic M1 receptor (unknown origin) assessed as inhibition of radioligand binding by radioligand competition binding assay; settings: concentration not given here
[17] = target: Translocator protein (Homo sapiens) (UniProt P30536); test: Binding affinity to PBR (unknown origin) assessed as inhibition of radioligand binding by radioligand competition binding assay; settings: concentration not given here
[18] = target: Alpha-2B adrenergic receptor (Homo sapiens) (UniProt P18089); test: Binding affinity to andrenergic alpha2B receptor (unknown origin) assessed as inhibition of radioligand binding at 10 uM by radioligand competition binding assay
[19] = target: Histamine H2 receptor (Homo sapiens) (UniProt P25021); test: Binding affinity to histamine H2 receptor (unknown origin) assessed as inhibition of radioligand binding by radioligand competition binding assay; settings: concentration not given here
[20] = target: 5-hydroxytryptamine receptor 6 (Homo sapiens, UniProt P50406); test: Binding affinity to 5-HT6 receptor (unknown origin) assessed as inhibition of radioligand binding at 10 uM by radioligand competition binding assay
[21] = target: Histamine H4 receptor (Homo sapiens) (UniProt Q9H3N8); test: Binding affinity to histamine H4 receptor (unknown origin) assessed as inhibition of radioligand binding by radioligand competition binding assay; settings: concentration not given here
[22] = target: Alpha-1B adrenergic receptor (Homo sapiens) (UniProt P35368); test: Binding affinity to andrenergic alpha1B receptor (unknown origin) assessed as inhibition of radioligand binding by radioligand competition binding assay; settings: concentration not given here
[23] = target: 5-hydroxytryptamine receptor 1A (Homo sapiens) (UniProt P08908); test: Binding affinity to 5-HT1A receptor (unknown origin) assessed as inhibition of radioligand binding at 10 uM by radioligand competition binding assay
[24] = target: Alpha-1D adrenergic receptor (Homo sapiens) (UniProt P25100); test: Binding affinity to andrenergic alpha1D receptor (unknown origin) assessed as inhibition of radioligand binding by radioligand competition binding assay; settings: concentration not given here
[25] = target: T2, Beta-1 adrenergic receptor (Homo sapiens, UniProt P08588); test: Displacement of [3H]-CGP-12177 from human beta1-adrenergic receptor
[26] = target: Alpha-1A adrenergic receptor (Homo sapiens) (UniProt P35348); test: Binding affinity to andrenergic alpha1A receptor (unknown origin) assessed as inhibition of radioligand binding by radioligand competition binding assay; settings: concentration not given here
[27] = target: T2, Beta-1 adrenergic receptor; test: Agonist activity at human beta1-adrenergic receptor expressed in CHO-K1 cells assessed as induction of cAMP accumulation after 15 mins by HTRF assay; type: functional, cell-based
In short: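 cAMP accumulation in human β1-expressing CHO-K1 cells, quantified by HTRF. Vehicle 0.40% DMSO. Incubation 15 minutes at 37°C in HBSS with 5 mM HEPES, 0.1% BSA and 100 μM IBMX, pH 7.4. Run by a contract screening service.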

[28] = target: D(2) dopamine receptor (Homo sapiens) (UniProt P14416); test: Binding affinity to dopamine D2 receptor (unknown origin) assessed as inhibition of radioligand binding by radioligand competition binding assay; settings: concentration not given here
[29] = target: Histamine H1 receptor (Homo sapiens) (UniProt P35367); test: Binding affinity to histamine H1 receptor (unknown origin) assessed as inhibition of radioligand binding by radioligand competition binding assay; settings: concentration not given here
[30] = target: T1, Beta-2 adrenergic receptor; test: Binding affinity to andrenergic beta2 receptor (unknown origin) assessed as inhibition of radioligand binding at 10 uM by radioligand competition binding assay
Target sequence in this assay (P07550 whole entry, looked up): as above

[31] = species on record: Homo sapiens; test: Ratio of IC50 for human beta3-adrenergic receptor to IC50 for human beta1-adrenergic receptor
[32] = target: Alpha-2A adrenergic receptor (Homo sapiens) (UniProt P08913); test: Binding affinity to andrenergic alpha2A receptor (unknown origin) assessed as inhibition of radioligand binding at 10 uM by radioligand competition binding assay
Chain of Alpha-2A adrenergic receptor (Homo sapiens) (P08913 whole entry): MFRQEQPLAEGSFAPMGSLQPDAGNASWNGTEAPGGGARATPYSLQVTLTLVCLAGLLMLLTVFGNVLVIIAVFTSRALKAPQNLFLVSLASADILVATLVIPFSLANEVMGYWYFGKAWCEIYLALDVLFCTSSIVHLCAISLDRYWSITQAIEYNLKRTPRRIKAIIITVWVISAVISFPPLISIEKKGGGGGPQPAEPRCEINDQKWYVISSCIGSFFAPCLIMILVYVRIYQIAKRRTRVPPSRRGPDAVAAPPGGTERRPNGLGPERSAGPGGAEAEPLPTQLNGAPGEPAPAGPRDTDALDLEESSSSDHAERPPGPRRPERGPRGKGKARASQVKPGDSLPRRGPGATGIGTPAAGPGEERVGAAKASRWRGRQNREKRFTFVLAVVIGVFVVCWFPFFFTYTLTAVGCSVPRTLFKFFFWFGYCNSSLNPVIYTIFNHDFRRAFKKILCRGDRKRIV

Chain of Alpha-2A adrenergic receptor (P08913 whole entry): as above
Chain of Alpha-1B adrenergic receptor (Homo sapiens) (P35368 whole entry): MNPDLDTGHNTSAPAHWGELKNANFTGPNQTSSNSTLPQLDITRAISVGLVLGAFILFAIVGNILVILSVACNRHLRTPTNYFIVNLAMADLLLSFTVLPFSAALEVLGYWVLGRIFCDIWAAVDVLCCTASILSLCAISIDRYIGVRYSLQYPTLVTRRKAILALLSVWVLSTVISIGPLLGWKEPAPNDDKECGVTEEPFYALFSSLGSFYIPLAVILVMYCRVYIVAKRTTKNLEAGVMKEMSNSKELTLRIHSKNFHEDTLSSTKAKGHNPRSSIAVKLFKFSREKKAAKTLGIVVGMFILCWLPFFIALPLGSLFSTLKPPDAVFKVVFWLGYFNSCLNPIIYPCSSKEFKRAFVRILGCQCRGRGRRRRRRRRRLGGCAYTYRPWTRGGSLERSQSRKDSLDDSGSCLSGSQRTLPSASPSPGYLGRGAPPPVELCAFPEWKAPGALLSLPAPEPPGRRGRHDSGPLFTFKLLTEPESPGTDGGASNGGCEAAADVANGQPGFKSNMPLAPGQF
Chain of 5-hydroxytryptamine receptor 1D (P28221 whole entry): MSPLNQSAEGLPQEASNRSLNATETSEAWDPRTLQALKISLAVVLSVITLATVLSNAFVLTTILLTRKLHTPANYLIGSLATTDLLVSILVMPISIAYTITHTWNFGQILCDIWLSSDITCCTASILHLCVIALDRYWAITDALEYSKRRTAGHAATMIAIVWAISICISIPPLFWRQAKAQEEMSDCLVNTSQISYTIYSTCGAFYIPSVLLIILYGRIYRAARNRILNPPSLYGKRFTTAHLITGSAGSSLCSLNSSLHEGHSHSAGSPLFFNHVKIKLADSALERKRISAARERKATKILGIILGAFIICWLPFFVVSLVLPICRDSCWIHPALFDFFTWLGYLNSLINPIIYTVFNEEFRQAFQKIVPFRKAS
Chain of Alpha-1A adrenergic receptor (Homo sapiens) (P35348 whole entry): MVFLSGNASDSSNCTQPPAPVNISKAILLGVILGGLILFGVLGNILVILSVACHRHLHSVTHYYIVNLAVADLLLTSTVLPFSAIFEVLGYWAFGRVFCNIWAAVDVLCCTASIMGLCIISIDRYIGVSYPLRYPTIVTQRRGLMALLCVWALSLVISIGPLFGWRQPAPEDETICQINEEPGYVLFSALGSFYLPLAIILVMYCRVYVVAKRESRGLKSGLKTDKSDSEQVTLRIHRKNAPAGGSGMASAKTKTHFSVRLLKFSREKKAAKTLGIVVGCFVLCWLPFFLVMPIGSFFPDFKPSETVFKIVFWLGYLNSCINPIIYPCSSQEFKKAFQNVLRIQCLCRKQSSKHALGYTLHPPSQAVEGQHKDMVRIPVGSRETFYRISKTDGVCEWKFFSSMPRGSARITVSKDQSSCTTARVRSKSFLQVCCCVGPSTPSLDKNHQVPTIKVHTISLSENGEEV
Chain of Beta-3 adrenergic receptor (P13945 whole entry, looked up): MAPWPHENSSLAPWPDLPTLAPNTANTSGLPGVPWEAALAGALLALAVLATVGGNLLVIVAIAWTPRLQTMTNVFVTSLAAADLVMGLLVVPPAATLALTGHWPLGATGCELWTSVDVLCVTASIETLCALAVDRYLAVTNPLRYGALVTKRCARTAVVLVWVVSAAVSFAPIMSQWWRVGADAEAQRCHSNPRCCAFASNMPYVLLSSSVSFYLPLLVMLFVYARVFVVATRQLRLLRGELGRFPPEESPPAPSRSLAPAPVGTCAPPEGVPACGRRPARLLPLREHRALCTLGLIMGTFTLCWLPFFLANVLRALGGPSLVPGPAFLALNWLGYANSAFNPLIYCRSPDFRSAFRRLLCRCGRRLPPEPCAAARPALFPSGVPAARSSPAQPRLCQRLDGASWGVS
Chain of Sodium-dependent serotonin transporter (Homo sapiens) (P31645 whole entry, looked up): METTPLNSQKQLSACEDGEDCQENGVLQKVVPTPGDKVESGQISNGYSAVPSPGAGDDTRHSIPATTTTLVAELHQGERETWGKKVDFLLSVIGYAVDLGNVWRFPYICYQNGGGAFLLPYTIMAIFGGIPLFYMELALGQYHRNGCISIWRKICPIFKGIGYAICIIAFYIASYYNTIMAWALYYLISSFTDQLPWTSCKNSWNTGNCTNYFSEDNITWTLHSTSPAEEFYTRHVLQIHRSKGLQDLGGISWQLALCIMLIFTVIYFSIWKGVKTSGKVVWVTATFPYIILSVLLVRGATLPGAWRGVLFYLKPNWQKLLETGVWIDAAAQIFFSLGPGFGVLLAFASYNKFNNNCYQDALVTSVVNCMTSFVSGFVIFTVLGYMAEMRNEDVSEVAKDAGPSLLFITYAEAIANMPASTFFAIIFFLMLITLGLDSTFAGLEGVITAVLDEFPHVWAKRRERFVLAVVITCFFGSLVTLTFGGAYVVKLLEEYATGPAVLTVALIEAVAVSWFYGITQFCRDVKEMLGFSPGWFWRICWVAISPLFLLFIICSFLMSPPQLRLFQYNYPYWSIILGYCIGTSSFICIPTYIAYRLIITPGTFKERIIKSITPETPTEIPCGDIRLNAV
Chain of 5-hydroxytryptamine receptor 7 (P34969 whole entry): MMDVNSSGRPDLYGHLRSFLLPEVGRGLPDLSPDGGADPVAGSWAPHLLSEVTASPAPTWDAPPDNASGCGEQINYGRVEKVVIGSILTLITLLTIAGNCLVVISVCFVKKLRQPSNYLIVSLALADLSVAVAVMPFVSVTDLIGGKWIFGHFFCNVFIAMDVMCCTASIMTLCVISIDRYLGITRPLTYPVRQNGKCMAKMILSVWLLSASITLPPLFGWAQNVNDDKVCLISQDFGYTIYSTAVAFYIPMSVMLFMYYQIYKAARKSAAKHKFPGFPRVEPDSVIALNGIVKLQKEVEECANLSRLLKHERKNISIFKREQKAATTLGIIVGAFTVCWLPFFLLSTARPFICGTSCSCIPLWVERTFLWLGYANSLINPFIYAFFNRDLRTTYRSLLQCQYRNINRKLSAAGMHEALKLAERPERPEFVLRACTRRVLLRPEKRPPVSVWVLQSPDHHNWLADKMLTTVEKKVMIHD
Chain of Delta-type opioid receptor (Homo sapiens) (P41143 whole entry): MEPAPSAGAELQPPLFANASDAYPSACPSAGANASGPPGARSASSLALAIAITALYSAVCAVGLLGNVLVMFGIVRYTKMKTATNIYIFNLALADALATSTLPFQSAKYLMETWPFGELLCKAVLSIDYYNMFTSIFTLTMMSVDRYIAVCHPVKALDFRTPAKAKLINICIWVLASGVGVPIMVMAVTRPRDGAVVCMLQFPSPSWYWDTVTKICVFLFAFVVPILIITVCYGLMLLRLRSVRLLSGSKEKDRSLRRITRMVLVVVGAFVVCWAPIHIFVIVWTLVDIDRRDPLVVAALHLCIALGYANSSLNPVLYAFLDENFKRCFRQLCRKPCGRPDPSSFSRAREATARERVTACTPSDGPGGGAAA
Chain of Translocator protein (Homo sapiens) (P30536 whole entry): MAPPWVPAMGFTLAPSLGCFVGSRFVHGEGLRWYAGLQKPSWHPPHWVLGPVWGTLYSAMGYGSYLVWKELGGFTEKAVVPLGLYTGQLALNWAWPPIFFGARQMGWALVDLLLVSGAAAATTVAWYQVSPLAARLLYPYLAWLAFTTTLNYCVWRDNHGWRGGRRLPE
Chain of 5-hydroxytryptamine receptor 2B (P41595 whole entry): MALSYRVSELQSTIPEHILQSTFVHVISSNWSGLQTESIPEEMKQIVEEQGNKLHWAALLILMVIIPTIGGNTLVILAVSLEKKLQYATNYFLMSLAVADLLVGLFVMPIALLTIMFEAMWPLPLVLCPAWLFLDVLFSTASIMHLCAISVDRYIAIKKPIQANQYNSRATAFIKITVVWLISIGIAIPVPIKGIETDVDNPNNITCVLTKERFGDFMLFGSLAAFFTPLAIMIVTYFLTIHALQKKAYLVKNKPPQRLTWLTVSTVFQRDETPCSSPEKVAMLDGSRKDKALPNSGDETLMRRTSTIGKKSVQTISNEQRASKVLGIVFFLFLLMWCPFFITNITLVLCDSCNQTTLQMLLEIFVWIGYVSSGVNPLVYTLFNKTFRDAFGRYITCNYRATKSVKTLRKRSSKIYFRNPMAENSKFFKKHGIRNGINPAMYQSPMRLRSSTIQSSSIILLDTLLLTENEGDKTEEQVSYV

Question: For `COc1cc2c3c(c1OC)-c1ccccc1[C@@H](O)[C@@H]3NCC2`, which IC50 [1] is on record?
Answer: Its IC50 is 1.4 nM.

Question: What about the inhibition [2] of the same compound?
Answer: Its inhibition is greater than 50%.

Question: What about the inhibition [3] of the same compound?
Answer: The inhibition was less than 50%.

Question: And the inhibition [4]?
Answer: The inhibition was greater than 50%.

Question: And the inhibition [5]?
Answer: Its inhibition is less than 50%.

Question: And the Ki [6]?
Answer: The Ki was 1210 nM.

Question: What about the inhibition [7] of the same compound?
Answer: The inhibition was less than 50%.

Question: What about the inhibition [8] of the same compound?
Answer: Its inhibition is less than 50%.

Question: And the inhibition [9]?
Answer: Its inhibition is greater than 50%.

Question: What about the inhibition [10] of the same compound?
Answer: Its inhibition is greater than 50%.

Question: What about the inhibition [11] of the same compound?
Answer: The inhibition was less than 50%.

Question: And the inhibition [12]?
Answer: Its inhibition is less than 50%.

Question: What about the Activity [13] of the same compound?
Answer: The Activity was “inactive”.

Question: And the Ki [14]?
Answer: Its Ki is 1150 nM.

Question: What about the Ki [15] of the same compound?
Answer: Its Ki is 71 nM.

Question: And the inhibition [16]?
Answer: The inhibition was less than 50%.

Question: What about the inhibition [17] of the same compound?
Answer: Its inhibition is less than 50%.

Question: What about the inhibition [18] of the same compound?
Answer: The inhibition was greater than 50%.

Question: What about the inhibition [19] of the same compound?
Answer: Its inhibition is less than 50%.

Question: And the inhibition [20]?
Answer: The inhibition was greater than 50%.

Question: And the inhibition [21]?
Answer: Its inhibition is less than 50%.

Question: What about the inhibition [22] of the same compound?
Answer: The inhibition was less than 50%.

Question: And the inhibition [23]?
Answer: The inhibition was greater than 50%.

Question: What about the inhibition [24] of the same compound?
Answer: The inhibition was less than 50%.

Question: And the IC50 [25]?
Answer: Its IC50 is 1.7 nM.

Question: What about the inhibition [26] of the same compound?
Answer: The inhibition was less than 50%.

Question: And the Activity [27]?
Answer: The Activity was “inactive”.

Question: And the inhibition [28]?
Answer: Its inhibition is less than 50%.

Question: And the inhibition [29]?
Answer: Its inhibition is less than 50%.

Question: What about the inhibition [30] of the same compound?
Answer: The inhibition was greater than 50%.

Question: And the Ratio IC50 [31]?
Answer: The Ratio IC50 was 150.

Question: What about the inhibition [32] of the same compound?
Answer: Its inhibition is greater than 50%.
